The values below come from ChEMBL document CHEMBL3425414, “Synthesis of a New Peptide-Coumarin Conjugate: A Potential Agent against Cryptococcosis” (ACS Med Chem Lett, 2015).

Series [1] deals with Cryptococcus gattii species complex. Kind of series: Antifungal activity against Cryptococcus gattii ICB 181 after 72 hrs by microdilution method. The format is functional, Cryptococcus bacillisporus. As to conditions: ICB 181, 72 h. In short, it runs like this: (§1)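 Broth microdilution susceptibility per CLSI M27-A3; MIC reported in […]. Panel includes C. gattii strains (one fluconazole-resistant, L27/01F) and C. neoformans ATCC strains; fluconazole run as reference drug.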
On the technique in general: Broth dilution looks for growth in wells or tubes with falling amounts of substance.

Series [2] has the same test system. As to the kind of experiment: Antifungal activity against Cryptococcus gattii L135/03 after 72 hrs by microdilution method. The series is classed as functional, Cryptococcus bacillisporus. As to conditions: L135/03, 72 h. In short, it runs like this:
as §1

Series [3] has the same test system. Kind of series: Antifungal activity against Cryptococcus gattii 196L/03 after 72 hrs by microdilution method. The series is classed as functional, Cryptococcus bacillisporus. As to conditions: 196L/03, 72 h. The essentials:
as §1

The test system is the same in series [4]. Kind of series: Antifungal activity against Cryptococcus gattii 547/OTT after 72 hrs by microdilution method. The series is classed as functional, Cryptococcus bacillisporus. In short, it runs like this:
as §1

Series [5] deals with Cryptococcus bacillisporus. As to the kind of experiment: Antifungal activity against Cryptococcus gattii ATCC 32608 after 72 hrs by microdilution method. The format is functional. As to conditions: ATCC 32608, 72 h. In short, it runs like this:
as §1

The subject of series [6] is Cryptococcus gattii species complex. As to the kind of experiment: Antifungal activity against Cryptococcus gattii 1913ER after 72 hrs by microdilution method. The series is classed as functional, Cryptococcus bacillisporus. In short, it runs like this: as §1
The test system is the same in series [7]. As to the kind of experiment: Antifungal activity against Cryptococcus gattii L27/01 after 72 hrs by microdilution method. The series is classed as functional, Cryptococcus bacillisporus. As to conditions: L27/01, 72 h. The essentials: as §1
Series [8] has the same test system. As to the kind of experiment: Antifungal activity against Cryptococcus gattii L28/02 after 72 hrs by microdilution method. The format is functional, Cryptococcus bacillisporus. As to conditions: L28/02, 72 h. In short, it runs like this: as §1
The test system is the same in series [9]. As to the kind of experiment: Antifungal activity against Cryptococcus gattii LMM 818 after 72 hrs by microdilution method. The format is functional, Cryptococcus bacillisporus. As to conditions: LMM 818, 72 h. In short, it runs like this: as §1
The test system is the same in series [10]. As to the kind of experiment: Antifungal activity against Cryptococcus gattii L24/01 after 72 hrs by microdilution method. The series is classed as functional, Cryptococcus bacillisporus. As to conditions: L24/01, 72 h. In short, it runs like this:
as §1

Series [11] has the same test system. As to the kind of experiment: Antifungal activity against Cryptococcus gattii 23/10993 after 72 hrs by microdilution method. The format is functional, Cryptococcus bacillisporus. As to conditions: 23/10993, 72 h. The essentials:
as §1

Series [12] shares this test system. As to the kind of experiment: Antifungal activity against Cryptococcus gattii 29/10893 after 72 hrs by microdilution method. As to conditions: 29/10893, 72 h. The series is classed as functional, Cryptococcus bacillisporus. In short, it runs like this:
as §1

Series [13] shares this test system. Kind of series: Antifungal activity against fluconazole-resistant Cryptococcus gattii L27/01F after 72 hrs by microdilution method. The format is functional, Cryptococcus bacillisporus. The essentials:
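Broth microdilution susceptibility test following the CLSI M27-A3 standard; the MIC is reported in […]. Fluconazole is run in parallel as the reference drug across the C. gattii and C. neoformans strain panel.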

The test system of series [14] is Cryptococcus neoformans. As to the kind of experiment: Antifungal activity against Cryptococcus neoformans ATCC 96806 after 72 hrs by microdilution method. The format is functional. As to conditions: ATCC 96806, 72 h. The essentials:
as §1

Series [15] relates to Cryptococcus neoformans. As to the kind of experiment: Antifungal activity against Cryptococcus neoformans ATCC 62066 after 72 hrs by microdilution method. The format is functional. As to conditions: ATCC 62066, 72 h. In short, it runs like this:
as §1

The subject of series [16] is Cryptococcus neoformans. Kind of series: Antifungal activity against Cryptococcus neoformans ATCC 24067 after 72 hrs by microdilution method. The format is functional. As to conditions: ATCC 24067, 72 h. The essentials: as §1
In series [17] the test system is Cryptococcus neoformans. Kind of series: Antifungal activity against Cryptococcus neoformans ATCC 28957 after 72 hrs by microdilution method. The series is classed as functional. As to conditions: ATCC 28957, 72 h. The essentials: as §1
For another series, the system named is Cryptococcus gattii. Kind of series: Antifungal activity against Cryptococcus gattii ATCC 24065 after 72 hrs by microdilution method. As to conditions: ATCC 24065, 72 h.
Series [18] deals with Cryptococcus bacillisporus. As to the kind of experiment: Induction of reactive oxygen species formation in Cryptococcus gattii ATCC 32608 at MIC after 0.5 to 1 hr by dichlorofluorescein diacetate probe-based fluorometric assay relative to control. The series is classed as functional, organism-based. The essentials: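 Endogenous ROS in C. gattii ATCC 32608 cells treated at the compound's MIC, measured fluorometrically (signal proportional to ROS accumulation); untreated cells and compound alone measured for baseline; group differences tested statistically.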

Series [19] is described as follows: Induction of reactive oxygen species formation after 0.5 to 1 hr by dichlorofluorescein diacetate probe-based fluorometric assay. The series is classed as physicochemical.

≈ marks a conversion by molar mass, not a printed value. Calls of active or inactive are those of the source. The calls are words filed in the database; no cut-off is given here. Peptide text beside a SMILES is read from it. * marks the point of attachment. X1 = CCN(CC)c1ccc2cc(-n3cc(CCC(=O)*)nn3)c(=O)oc2c1; Pent4ynoyl = C#CCCC(=O)*

One may read the MIC as the lowest concentration that inhibits growth of the organism. Higher therefore signals a less susceptible organism. On to `CCN(CC)c1ccc2cc(N=[N+]=[N-])c(=O)oc2c1`, for which the minimum inhibitory concentration (MIC) in [1], in series [2], in series [3], in series [4], in series [5] and in series [6] was greater than 990 µM throughout. The MIC in series [7], in series [8], in series [9], in series [10], in [11] and in series [12] was greater than 990 µM each time. For the same compound, the MIC (in [13]; in the series with Cryptococcus neoformans [14]; in the series with Cryptococcus neoformans [15]; in the series on Cryptococcus neoformans [16]; with Cryptococcus neoformans [17]; in the series on Cryptococcus gattii) was greater than 990 µM throughout.
As to `CCN(CC)c1ccc2cc(-n3cc(CCCO)nn3)c(=O)oc2c1`, the MIC in [1], in [2], in series [3], in series [4], in [5] and in series [6] was greater than 750 µM throughout. In addition, the MIC in series [7], in [8], in series [9], in series [10], in [11] and in series [12] was greater than 750 µM in each case. Further, the minimum inhibitory concentration (MIC) (in [13]; against Cryptococcus neoformans [14]; against Cryptococcus neoformans [15]; in the series on Cryptococcus neoformans [16]; against Cryptococcus neoformans [17]; with Cryptococcus gattii) was greater than 750 µM throughout. Also, the outcome in series [18] was Active.
For the compound `C#CCCC(=O)N[C@@H](CCCNC(=N)N)C(=O)N[C@@H](C)C(=O)N[C@@H](CCCCN)C(=O)N[C@@H](CCCNC(=N)N)C(=O)N[C@@H](CCCNC(=N)N)C(=O)N[C@@H](CCSC)C(=O)N[C@@H](CCC(N)=O)C(=O)N[C@@H](Cc1ccc(O)cc1)C(N)=O` (Pent4ynoyl-RAKRRMQY-NH2), the MIC in [1], in [2], in [3], in series [4], in [5] and in [6] was greater than 220 µM in each case. Further, the MIC in series [7], in series [8], in [9], in [10], in series [11] and in series [12] was greater than 220 µM each time. Further, the minimal inhibitory concentration (MIC) (in series [13]; in the series with Cryptococcus neoformans [14]; in the series with Cryptococcus neoformans [15]; in the series on Cryptococcus neoformans [16]; against Cryptococcus neoformans [17]; in the series on Cryptococcus gattii) was greater than 220 µM each time.
For the compound `CCN(CC)c1ccc2cc(-n3cc(CCC(=O)N[C@@H](CCCNC(=N)N)C(=O)N[C@@H](C)C(=O)N[C@@H](CCCCN)C(=O)N[C@@H](CCCNC(=N)N)C(=O)N[C@@H](CCCNC(=N)N)C(=O)N[C@@H](CCSC)C(=O)N[C@@H](CCC(N)=O)C(=O)N[C@@H](Cc4ccc(O)cc4)C(N)=O)nn3)c(=O)oc2c1` (X1-RAKRRMQY-NH2), the minimal inhibitory concentration (MIC) stood at 90 µM (≈ 130 µg/mL) in [1]; 40 µM (≈ 57.8 µg/mL) in series [2]; 40 µM (≈ 57.8 µg/mL) in series [3]; 40 µM (≈ 57.8 µg/mL) in series [4]; 90 µM (≈ 130 µg/mL) in series [5]; 180 µM (≈ 260 µg/mL) in series [6]. Also, the minimal inhibitory concentration (MIC) in series [7] was found to be 40 µM (≈ 57.8 µg/mL); in series [8] it was 90 µM (≈ 130 µg/mL); in series [9], 180 µM (≈ 260 µg/mL); in series [10], 90 µM (≈ 130 µg/mL); in series [11] it was 180 µM (≈ 260 µg/mL); in series [12] it was 90 µM (≈ 130 µg/mL). In addition, the MIC was 90 µM (≈ 130 µg/mL) in [13]; 90 µM (≈ 130 µg/mL) against Cryptococcus neoformans [14]; 90 µM (≈ 130 µg/mL) in the series with Cryptococcus neoformans [15]; 90 µM (≈ 130 µg/mL) with Cryptococcus neoformans [16]; 90 µM (≈ 130 µg/mL) with Cryptococcus neoformans [17]; 180 µM (≈ 260 µg/mL) in the series with Cryptococcus gattii. In addition, the outcome in series [18] was Active. Further, the Activity entry in [19] was “Not Active”.
For the compound `OC(Cn1cncn1)(Cn1cncn1)c1ccc(F)cc1F` [FLUCONAZOLE], the MIC in series [1] stood at 50 µM (≈ 15.3 µg/mL); in series [2], 50 µM (≈ 15.3 µg/mL); in [3], 100 µM (≈ 30.6 µg/mL); in series [4] it was 100 µM (≈ 30.6 µg/mL); in [5] it was 50 µM (≈ 15.3 µg/mL); in [6], 50 µM (≈ 15.3 µg/mL). The MIC worked out at 100 µM (≈ 30.6 µg/mL) in [7]; 100 µM (≈ 30.6 µg/mL) in series [8]; 100 µM (≈ 30.6 µg/mL) in series [9]; 50 µM (≈ 15.3 µg/mL) in [10]; 50 µM (≈ 15.3 µg/mL) in [11]; 30 µM (≈ 9.19 µg/mL) in series [12]. Also, the MIC in series [13] is 420 µM (≈ 129 µg/mL); in the series with Cryptococcus neoformans [14] it was 150 µM (≈ 45.9 µg/mL); in the series on Cryptococcus neoformans [15], 30 µM (≈ 9.19 µg/mL); with Cryptococcus neoformans [16], 20 µM (≈ 6.13 µg/mL); against Cryptococcus neoformans [17], 3 µM (≈ 0.919 µg/mL); in the series on Cryptococcus gattii, 10 µM (≈ 3.06 µg/mL).
Take H-RAKRRMQY-NH2: the MIC in [1], in series [2], in [3], in series [4], in series [5] and in [6] was greater than 230 µM in each case. In addition, the MIC in series [7], in series [8], in series [9], in series [10], in series [11] and in series [12] was greater than 230 µM in each case. In addition, the MIC (in series [13]; in the series on Cryptococcus neoformans [14]; in the series on Cryptococcus neoformans [15]; against Cryptococcus neoformans [16]; with Cryptococcus neoformans [17]; in the series on Cryptococcus gattii) was greater than 230 µM throughout.
